Data from ChEMBL document CHEMBL4673184, “Synthesis and biological evaluation of S-lipidated lipopeptides of a connexin 43 channel inhibitory peptide” (RSC Med Chem, 2020).
Active and inactive are the calls of the source. No cut-off for these calls is given here. Where a SMILES comes first, the peptide text is derived from it. [ ]: non-standard residue; d: D form. The star is where a group is joined. Ethyl(2-stearoyloxy) = CCCCCCCCCCCCCCCCCC(=O)OCC*; Ethyl(2-palmitoyloxy) = CCCCCCCCCCCCCCCC(=O)OCC*; CH2CH2OBz(4-tBu) = CC(C)(C)c1ccc(C(=O)OCC*)cc1; Ethyl(2-decanoyloxy) = CCCCCCCCCC(=O)OCC*; Ethyl(2-butanoyloxy) = CCCC(=O)OCC*; Ethyl(2-OPiv) = CC(C)(C)C(=O)OCC*; Mpa = O=C(O)CCS

Each molecule was assayed against Gap junction alpha-1 protein (Homo sapiens) (UniProt P17302) (assay: Inhibition of Cx43 in hypoxic-acidic ion-shifted ringers solution-induced human cerebral microvascular endothelial cell model of ischaemic injury assessed as ATP release at 10 uM measured after 2 hrs by luciferin-luciferase based luminescence assay relative to control).
Sequence of Gap junction alpha-1 protein (Homo sapiens) (P17302 whole entry): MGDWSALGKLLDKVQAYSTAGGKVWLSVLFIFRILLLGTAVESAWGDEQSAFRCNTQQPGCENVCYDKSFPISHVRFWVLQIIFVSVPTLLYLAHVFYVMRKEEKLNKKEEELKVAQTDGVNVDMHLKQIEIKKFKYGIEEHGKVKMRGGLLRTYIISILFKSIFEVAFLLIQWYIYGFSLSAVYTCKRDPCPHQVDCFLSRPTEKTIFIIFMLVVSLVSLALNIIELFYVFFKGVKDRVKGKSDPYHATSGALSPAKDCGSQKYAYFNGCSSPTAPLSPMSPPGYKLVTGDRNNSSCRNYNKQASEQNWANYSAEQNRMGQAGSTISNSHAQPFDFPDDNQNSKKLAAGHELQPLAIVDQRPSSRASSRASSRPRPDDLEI
Set-up: scale not given: the % may be the effect or the level left
In short: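 hCMVEC (passages 8-17) seeded at 2 x 10^6/well on collagen-I (1 µg/cm²) and grown 48 h to a confluent monolayer. Washed in NR, then exposed 2 h in HAIR (pH 6.6, N₂-bubbled, low Ca²⁺, K-gluconate/NMDG) containing peptide at 10 µM. Supernatant diluted 1:10 in firefly luciferase mix and read at 560 nm against an ATP standard (0-50 nM). Expressed as % of HAIR-only, mean of n=3.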
In the case of `CCCCCCCCCC(=O)OCCSC[C@H](N)C(=O)N[C@@H](CC(=O)O)C(=O)N[C@@H](CS)C(=O)N[C@@H](Cc1ccccc1)C(=O)N[C@@H](CC(C)C)C(=O)N[C@@H](CO)C(=O)N[C@@H](CCCNC(=N)N)C(=O)N1CCC[C@H]1C(=O)N[C@H](C(=O)N[C@@H](CCC(=O)O)C(=O)N[C@@H](CCCCN)C(=O)N[C@H](C(=O)O)[C@@H](C)O)[C@@H](C)O` (H-C(Ethyl(2-decanoyloxy))DCFLSRPTEKT-OH), the Activity is reported as “inactive”. For `CCCCCCCCCCCCCCCCCC(=O)OCCSC[C@H](NC(=O)[C@H](CCCCN)NC(=O)[C@H](CCC(=O)O)NC(=O)[C@@H](NC(=O)[C@@H]1CCCN1C(=O)[C@H](CCCNC(=N)N)NC(=O)[C@H](CO)NC(=O)[C@H](CC(C)C)NC(=O)[C@H](Cc1ccccc1)NC(=O)[C@H](CS)NC(=O)[C@H](CC(=O)O)NC(=O)[C@@H](N)C(C)C)[C@@H](C)O)C(=O)O` (H-VDCFLSRPTEKC(Ethyl(2-stearoyloxy))-OH), the Activity was 129%. `CCCC(=O)OCCSC[C@H](NC(=O)[C@H](CC(C)C)NC(=O)[C@H](Cc1ccccc1)NC(=O)[C@H](CS)NC(=O)[C@H](CC(=O)O)NC(=O)[C@@H](N)C(C)C)C(=O)N[C@@H](CCCNC(=N)N)C(=O)N1CCC[C@H]1C(=O)N[C@H](C(=O)N[C@@H](CCC(=O)O)C(=O)N[C@@H](CCCCN)C(=O)N[C@H](C(=O)O)[C@@H](C)O)[C@@H](C)O` (H-VDCFLC(Ethyl(2-butanoyloxy))RPTEKT-OH) was tested, and the Activity was “inactive”. In the case of `CCCCCCCCCC(=O)OCCSC[C@H](NC(=O)[C@@H]1CCCN1C(=O)[C@H](CCCNC(=N)N)NC(=O)[C@H](CO)NC(=O)[C@H](CC(C)C)NC(=O)[C@H](Cc1ccccc1)NC(=O)[C@H](CS)NC(=O)[C@H](CC(=O)O)NC(=O)[C@@H](N)C(C)C)C(=O)N[C@@H](CCC(=O)O)C(=O)N[C@@H](CCCCN)C(=O)N[C@H](C(=O)O)[C@@H](C)O` (H-VDCFLSRPC(Ethyl(2-decanoyloxy))EKT-OH), the Activity is reported as “inactive”. `CCCC(=O)OCCSC[C@H](NC(=O)[C@@H](NC(=O)[C@@H]1CCCN1C(=O)[C@H](CCCNC(=N)N)NC(=O)[C@H](CO)NC(=O)[C@H](CC(C)C)NC(=O)[C@H](Cc1ccccc1)NC(=O)[C@H](CS)NC(=O)[C@H](CC(=O)O)NC(=O)[C@@H](N)C(C)C)[C@@H](C)O)C(=O)N[C@@H](CCCCN)C(=O)N[C@H](C(=O)O)[C@@H](C)O` (H-VDCFLSRPTC(Ethyl(2-butanoyloxy))KT-OH) was tested, and the Activity was 32%. With `CCCCCCCCCCCCCCCC(=O)OCCSC[C@H](NC(=O)[C@H](CC(C)C)NC(=O)[C@H](Cc1ccccc1)NC(=O)[C@H](CS)NC(=O)[C@H](CC(=O)O)NC(=O)[C@@H](N)C(C)C)C(=O)N[C@@H](CCCNC(=N)N)C(=O)N1CCC[C@H]1C(=O)N[C@H](C(=O)N[C@@H](CCC(=O)O)C(=O)N[C@@H](CCCCN)C(=O)N[C@H](C(=O)O)[C@@H](C)O)[C@@H](C)O` (H-VDCFLC(Ethyl(2-palmitoyloxy))RPTEKT-OH) the Activity was “inactive”. With `CC(C)C[C@H](NC(=O)[C@H](CSCCOC(=O)c1ccc(C(C)(C)C)cc1)NC(=O)[C@H](CS)NC(=O)[C@H](CC(=O)O)NC(=O)[C@@H](N)C(C)C)C(=O)N[C@@H](CO)C(=O)N[C@@H](CCCNC(=N)N)C(=O)N1CCC[C@H]1C(=O)N[C@H](C(=O)N[C@@H](CCC(=O)O)C(=O)N[C@@H](CCCCN)C(=O)N[C@H](C(=O)O)[C@@H](C)O)[C@@H](C)O` (H-VDCC(CH2CH2OBz(4-tBu))LSRPTEKT-OH) the Activity was “inactive”. With `CCCC(=O)OCCSC[C@H](NC(=O)[C@H](CS)NC(=O)[C@H](CC(=O)O)NC(=O)[C@@H](N)C(C)C)C(=O)N[C@@H](CC(C)C)C(=O)N[C@@H](CO)C(=O)N[C@@H](CCCNC(=N)N)C(=O)N1CCC[C@H]1C(=O)N[C@H](C(=O)N[C@@H](CCC(=O)O)C(=O)N[C@@H](CCCCN)C(=O)N[C@H](C(=O)O)[C@@H](C)O)[C@@H](C)O` (H-VDCC(Ethyl(2-butanoyloxy))LSRPTEKT-OH) the Activity was “inactive”. Work on `CC(C)C[C@H](NC(=O)[C@H](CSCCOC(=O)C(C)(C)C)NC(=O)[C@H](CS)NC(=O)[C@H](CC(=O)O)NC(=O)[C@@H](N)C(C)C)C(=O)N[C@@H](CO)C(=O)N[C@@H](CCCNC(=N)N)C(=O)N1CCC[C@H]1C(=O)N[C@H](C(=O)N[C@@H](CCC(=O)O)C(=O)N[C@@H](CCCCN)C(=O)N[C@H](C(=O)O)[C@@H](C)O)[C@@H](C)O` (H-VDCC(Ethyl(2-OPiv))LSRPTEKT-OH) yielded an Activity of 23.4%. For `CCCC(=O)OCCSC[C@H](N)C(=O)N[C@@H](CC(=O)O)C(=O)N[C@@H](CS)C(=O)N[C@@H](Cc1ccccc1)C(=O)N[C@@H](CC(C)C)C(=O)N[C@@H](CO)C(=O)N[C@@H](CCCNC(=N)N)C(=O)N1CCC[C@H]1C(=O)N[C@H](C(=O)N[C@@H](CCC(=O)O)C(=O)N[C@@H](CCCCN)C(=O)N[C@H](C(=O)O)[C@@H](C)O)[C@@H](C)O` (H-C(Ethyl(2-butanoyloxy))DCFLSRPTEKT-OH), the Activity was “inactive”. `CC(C)C[C@H](NC(=O)[C@H](Cc1ccccc1)NC(=O)[C@H](CS)NC(=O)[C@H](CC(=O)O)NC(=O)[C@@H](N)C(C)C)C(=O)N[C@@H](CO)C(=O)N[C@@H](CCCNC(=N)N)C(=O)N1CCC[C@H]1C(=O)N[C@@H](CSCCOC(=O)c1ccc(C(C)(C)C)cc1)C(=O)N[C@@H](CCC(=O)O)C(=O)N[C@@H](CCCCN)C(=O)N[C@H](C(=O)O)[C@@H](C)O` (H-VDCFLSRPC(CH2CH2OBz(4-tBu))EKT-OH) was tested, and the Activity was “inactive”. `CCCCCCCCCCCCCCCCCC(=O)OCCSCCC(=O)N[C@H](C(=O)N[C@@H](CC(=O)O)C(=O)N[C@@H](CS)C(=O)N[C@@H](Cc1ccccc1)C(=O)N[C@@H](CC(C)C)C(=O)N[C@@H](CO)C(=O)N[C@@H](CCCNC(=N)N)C(=O)N1CCC[C@H]1C(=O)N[C@H](C(=O)N[C@@H](CCC(=O)O)C(=O)N[C@@H](CCCCN)C(=O)N[C@H](C(=O)O)[C@@H](C)O)[C@@H](C)O)C(C)C` ([Mpa](Ethyl(2-stearoyloxy))VDCFLSRPTEKT-OH) was tested, and the Activity was “inactive”. `CC(C)C[C@H](NC(=O)[C@H](Cc1ccccc1)NC(=O)[C@H](CS)NC(=O)[C@H](CC(=O)O)NC(=O)[C@@H](N)C(C)C)C(=O)N[C@@H](CO)C(=O)N[C@@H](CCCNC(=N)N)C(=O)N1CCC[C@H]1C(=O)N[C@H](C(=O)N[C@@H](CCC(=O)O)C(=O)N[C@@H](CCCCN)C(=O)N[C@@H](CSCCOC(=O)c1ccc(C(C)(C)C)cc1)C(=O)O)[C@@H](C)O` (H-VDCFLSRPTEKC(CH2CH2OBz(4-tBu))-OH) was tested, and the Activity was “inactive”. `CCCCCCCCCC(=O)OCCSCCC(=O)N[C@H](C(=O)N[C@@H](CC(=O)O)C(=O)N[C@@H](CS)C(=O)N[C@@H](Cc1ccccc1)C(=O)N[C@@H](CC(C)C)C(=O)N[C@@H](CO)C(=O)N[C@@H](CCCNC(=N)N)C(=O)N1CCC[C@H]1C(=O)N[C@H](C(=O)N[C@@H](CCC(=O)O)C(=O)N[C@@H](CCCCN)C(=O)N[C@H](C(=O)O)[C@@H](C)O)[C@@H](C)O)C(C)C` ([Mpa](Ethyl(2-decanoyloxy))VDCFLSRPTEKT-OH) was tested, and the Activity was “inactive”. `CCCCCCCCCCCCCCCC(=O)OCCSC[C@H](NC(=O)[C@H](CS)NC(=O)[C@H](CC(=O)O)NC(=O)[C@@H](N)C(C)C)C(=O)N[C@@H](CC(C)C)C(=O)N[C@@H](CO)C(=O)N[C@@H](CCCNC(=N)N)C(=O)N1CCC[C@H]1C(=O)N[C@H](C(=O)N[C@@H](CCC(=O)O)C(=O)N[C@@H](CCCCN)C(=O)N[C@H](C(=O)O)[C@@H](C)O)[C@@H](C)O` (H-VDCC(Ethyl(2-palmitoyloxy))LSRPTEKT-OH) was tested, and the Activity was “inactive”. With `CCCCCCCCCCCCCCCCCC(=O)OCCSC[C@H](NC(=O)[C@H](CS)NC(=O)[C@H](CC(=O)O)NC(=O)[C@@H](N)C(C)C)C(=O)N[C@@H](CC(C)C)C(=O)N[C@@H](CO)C(=O)N[C@@H](CCCNC(=N)N)C(=O)N1CCC[C@H]1C(=O)N[C@H](C(=O)N[C@@H](CCC(=O)O)C(=O)N[C@@H](CCCCN)C(=O)N[C@H](C(=O)O)[C@@H](C)O)[C@@H](C)O` (H-VDCC(Ethyl(2-stearoyloxy))LSRPTEKT-OH) the Activity was “inactive”. `CCCCCCCCCCCCCCCC(=O)OCCSC[C@H](NC(=O)[C@H](CCCCN)NC(=O)[C@H](CCC(=O)O)NC(=O)[C@@H](NC(=O)[C@@H]1CCCN1C(=O)[C@H](CCCNC(=N)N)NC(=O)[C@H](CO)NC(=O)[C@H](CC(C)C)NC(=O)[C@H](Cc1ccccc1)NC(=O)[C@H](CS)NC(=O)[C@H](CC(=O)O)NC(=O)[C@@H](N)C(C)C)[C@@H](C)O)C(=O)O` (H-VDCFLSRPTEKC(Ethyl(2-palmitoyloxy))-OH) showed an Activity of 131%. In the case of `CCCCCCCCCCCCCCCC(=O)OCCSC[C@H](N)C(=O)N[C@@H](CC(=O)O)C(=O)N[C@@H](CS)C(=O)N[C@@H](Cc1ccccc1)C(=O)N[C@@H](CC(C)C)C(=O)N[C@@H](CO)C(=O)N[C@@H](CCCNC(=N)N)C(=O)N1CCC[C@H]1C(=O)N[C@H](C(=O)N[C@@H](CCC(=O)O)C(=O)N[C@@H](CCCCN)C(=O)N[C@H](C(=O)O)[C@@H](C)O)[C@@H](C)O` (H-C(Ethyl(2-palmitoyloxy))DCFLSRPTEKT-OH), the Activity is reported as “inactive”. In the case of `CC(C)C[C@H](NC(=O)[C@H](Cc1ccccc1)NC(=O)[C@H](CS)NC(=O)[C@H](CC(=O)O)NC(=O)[C@@H](N)CSCCOC(=O)c1ccc(C(C)(C)C)cc1)C(=O)N[C@@H](CO)C(=O)N[C@@H](CCCNC(=N)N)C(=O)N1CCC[C@H]1C(=O)N[C@H](C(=O)N[C@@H](CCC(=O)O)C(=O)N[C@@H](CCCCN)C(=O)N[C@H](C(=O)O)[C@@H](C)O)[C@@H](C)O` (H-C(CH2CH2OBz(4-tBu))DCFLSRPTEKT-OH), the Activity is reported as “inactive”. For `CCCCCCCCCC(=O)OCCSC[C@H](NC(=O)[C@H](CCCCN)NC(=O)[C@H](CCC(=O)O)NC(=O)[C@@H](NC(=O)[C@@H]1CCCN1C(=O)[C@H](CCCNC(=N)N)NC(=O)[C@H](CO)NC(=O)[C@H](CC(C)C)NC(=O)[C@H](Cc1ccccc1)NC(=O)[C@H](CS)NC(=O)[C@H](CC(=O)O)NC(=O)[C@@H](N)C(C)C)[C@@H](C)O)C(=O)O` (H-VDCFLSRPTEKC(Ethyl(2-decanoyloxy))-OH), the Activity was “inactive”.
